Experimental data reported in ChEMBL document CHEMBL3407400, “Design, synthesis and biological evaluations of chirally pure 1,2,3,4-tertrahydroisoquinoline analogs as anti-cancer agents” (Eur J Med Chem, 2015).
Activity calls are given as the source filed them. The rule behind the calls is not given here.

Assays:
[1] = system: HeLa; experiment: Anticancer activity against human HeLa cells after 48 hrs by MTT assay; type: functional, cell-based
Procedure, shortened: (§1)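 Cell lines held in DMEM or MEM with 10% FBS and antibiotic-antimycotic at 37 °C, 5% CO2. Cells seeded at 1 × 10⁴ per well in DMEM with 10% FBS and left 24 h. Compounds diluted in medium and added alongside vehicle control for 48 h. MTT (5 mg/mL) added for 4 h, formazan dissolved in DMSO, absorbance read at 570 nm.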

[2] = system: DU-145; experiment: Anticancer activity against human DU145 cells after 48 hrs by MTT assay; type: functional, cell-based; settings: DU-145, 48 h; procedure, shortened: as §1
[3] = system: HepG2; experiment: Anticancer activity against human HepG2 cells after 48 hrs by MTT assay; type: functional, cell-based; settings: HepG2, 48 h; procedure, shortened: as §1
[4] = system: A549; experiment: Anticancer activity against human A549 cells after 48 hrs by MTT assay; type: functional, cell-based; settings: A549, 48 h; procedure, shortened: as §1
[5] = system: MCF7; experiment: Anticancer activity against human MCF7 cells after 48 hrs by MTT assay; type: functional, cell-based; settings: MCF7, 48 h; procedure, shortened: as §1
[6] = system: DU-145; experiment: Disruption of microtubule network in human DU145 cells at 50 uM after 48 hrs by immunohistochemistry analysis; type: cell-based
[7] = system: DU-145; experiment: Cell cycle arrest in human DU145 cells assessed as S phase at 1 uM after 48 hrs by propidium iodide based flow cytometry (reference value: 1.65 %); type: functional
[8] = system: DU-145; experiment: Cell cycle arrest in human DU145 cells assessed as G0/G1 phase at 1 uM after 48 hrs by propidium iodide based flow cytometry (reference value: 79.15 %); type: functional
[9] = system: DU-145; experiment: Cell cycle arrest in human DU145 cells assessed as G2/M phase at 1 uM after 48 hrs by propidium iodide based flow cytometry (reference value: 6.75 %); type: functional
[10] = system: DU-145; experiment: Cell cycle arrest in human DU145 cells assessed as subG1 phase at 1 uM after 48 hrs by propidium iodide based flow cytometry (reference value: 9.36 %); type: functional
[11] = system: DU-145; experiment: Induction of apoptosis in human DU145 cells assessed as early apoptotic cells at 0.5 uM after 48 hrs by annexin V FITC/PI dual staining assay (reference value: 0.77 %); type: functional
[12] = system: DU-145; experiment: Induction of apoptosis in human DU145 cells assessed as viable cells at 1 uM after 48 hrs by annexin V FITC/PI dual staining assay (reference value: 96.45 %); type: functional; settings: DU-145, 48 h, read-out: Activity
[13] = system: DU-145; experiment: Induction of apoptosis in human DU145 cells assessed as early apoptotic cells at 1 uM after 48 hrs by annexin V FITC/PI dual staining assay (reference value: 0.77 %); type: functional
[14] = system: DU-145; experiment: Cell cycle arrest in human DU145 cells assessed as G2/M phase at 0.5 uM after 48 hrs by propidium iodide based flow cytometry (reference value: 6.75 %); type: functional
[15] = target: Tubulin; experiment: Inhibition of tubulin (unknown origin) polymerization by fluorescence assay; type: protein-complex assay, Homo sapiens
[16] = system: DU-145; experiment: Induction of apoptosis in human DU145 cells assessed as activation of caspase 3 at 0.5 to 1 uM after 48 hrs by fluorometric assay relative to control; type: functional
Procedure, shortened: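 DU-145 cells treated for 48 h. Fluorometric caspase-3 kit used: […] substrate added to cell lysate, 1 h at 37 °C. Fluorescence read at excitation 400 nm, emission 505 nm.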

[17] = system: DU-145; experiment: Cell cycle arrest in human DU145 cells assessed as G0/G1 phase at 0.5 uM after 48 hrs by propidium iodide based flow cytometry (reference value: 79.15 %); type: functional
[18] = system: DU-145; experiment: Induction of apoptosis in human DU145 cells assessed as viable cells at 0.5 uM after 48 hrs by annexin V FITC/PI dual staining assay (reference value: 96.45 %); type: functional; settings: DU-145, 48 h, read-out: Activity
[19] = system: DU-145; experiment: Induction of apoptosis in human DU145 cells assessed as late apoptotic cells at 0.5 uM after 48 hrs by annexin V FITC/PI dual staining assay (reference value: 2.47 %); type: functional
[20] = system: DU-145; experiment: Induction of apoptosis in human DU145 cells assessed as DNA fragmentation at 0.5 uM after 48 hrs by agarose gel electrophoresis; type: functional, cell-based
Procedure, shortened: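 DU-145 cells (1 × 10⁶) seeded, then treated 24 h later for 48 h. Lysate cleared, then digested with SDS/RNase A (2 h, 56 °C) and proteinase K (2 h, 37 °C). DNA precipitated with ammonium acetate and ice-cold ethanol, dissolved in TE. Laddering resolved on 2% agarose.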

[21] = system: DU-145; experiment: Cell cycle arrest in human DU145 cells assessed as S phase at 0.5 uM after 48 hrs by propidium iodide based flow cytometry (reference value: 1.65 %); type: functional
[22] = system: DU-145; experiment: Induction of apoptosis in human DU145 cells assessed as down regulation of Bcl2 at 0.5 uM after 48 hrs by Western blot analysis relative to control; type: functional, cell-based
[23] = system: DU-145; experiment: Induction of apoptosis in human DU145 cells assessed as up regulation of Bax at 0.5 uM after 48 hrs by Western blot analysis relative to control; type: functional, cell-based
[24] = system: DU-145; experiment: Induction of apoptosis in human DU145 cells assessed as late apoptotic cells at 1 uM after 48 hrs by annexin V FITC/PI dual staining assay (reference value: 2.47 %); type: functional
[25] = system: DU-145; experiment: Induction of apoptosis in human DU145 cells assessed as necrotic cells at 1 uM after 48 hrs by annexin V FITC/PI dual staining assay (reference value: 0.31 %); type: functional
[26] = system: DU-145; experiment: Cell cycle arrest in human DU145 cells assessed as subG1 phase at 0.5 uM after 48 hrs by propidium iodide based flow cytometry (reference value: 9.36 %); type: functional
[27] = system: DU-145; experiment: Induction of apoptosis in human DU145 cells assessed as necrotic cells at 0.5 uM after 48 hrs by annexin V FITC/PI dual staining assay (reference value: 0.31 %); type: functional

## O=C(/C=C/c1ccc(F)cc1)N1Cc2ccccc2[C@@H](OCc2ccccc2)[C@@H]1CO
[1]
  IC50: 58.3 µM
[2]
  IC50: 29.3 µM
[3]
  IC50: 24.6 µM
[4]
  IC50: 32.3 µM
[5]
  IC50: 57.3 µM

## Cc1ccc(S(=O)(=O)NCC(=O)N2Cc3ccccc3[C@@H](OCc3ccccc3)[C@@H]2CO)cc1
[1]
  IC50: 15.1 µM
[2]
  IC50: 3.8 µM
[3]
  IC50: 5.05 µM
[4]
  IC50: 6.03 µM
[5]
  IC50: 11.5 µM

## COc1cc(/C=C/C(=O)N2Cc3ccccc3[C@@H](OCc3ccccc3)[C@@H]2CO)ccc1O
[1]
  IC50: 67.6 µM
[2]
  IC50: 41.3 µM
[3]
  IC50: 79.4 µM
[4]
  IC50: 63 µM
[5]
  IC50: 37.3 µM

## COc1cccc2c1C(=O)c1c(O)c3c(c(O)c1C2=O)C[C@@](O)(C(=O)CO)C[C@@H]3O[C@H]1C[C@H](N)[C@H](O)[C@H](C)O1 [DOXORUBICIN]
[1]
  IC50: 2.29 µM
[2]
  IC50: 1.3 µM

## COc1cccc(/C=C/C(=O)N2Cc3ccccc3[C@@H](OCc3ccccc3)[C@@H]2CO)c1OC
[1]
  IC50: 32.8 µM
[2]
  IC50: 29.9 µM
[3]
  IC50: 31 µM
[4]
  IC50: 39.8 µM
[5]
  IC50: 55.1 µM

## COC(=O)Nc1nc2cc(C(=O)c3cccs3)ccc2[nH]1 [NOCODAZOLE]
[6]
  Activity: Active
[7]
  Activity: 0.86%
[8]
  Activity: 48.19%
[9]
  Activity: 43.4%
[10]
  Activity: 4.52%

## Cc1ccc(S(=O)(=O)N2C[C@H]3[C@H](OCc4ccccc4)c4ccccc4CN3C(=O)[C@@H]2Cc2ccccc2)cc1
[1]
  IC50: 20.3 µM
[2]
  IC50: 7.41 µM
[3]
  IC50: 10.8 µM
[4]
  IC50: 13.7 µM
[5]
  IC50: 17.6 µM

## Cc1ccc(S(=O)(=O)N[C@H](C(=O)N2Cc3ccccc3[C@@H](OCc3ccccc3)[C@@H]2CO)C(C)C)cc1
[1]
  IC50: 92.6 µM
[2]
  IC50: 31.6 µM
[3]
  IC50: 32 µM
[4]
  IC50: 79.4 µM
[5]
  IC50: 60.4 µM

## O=C(/C=C/c1ccccc1)N1Cc2ccccc2[C@@H](OCc2ccccc2)[C@@H]1CO
[1]
  IC50: 27.7 µM
[2]
  IC50: 12.9 µM
[3]
  IC50: 20.7 µM
[4]
  IC50: 25.1 µM
[5]
  IC50: 39.8 µM

## Cc1ccc(S(=O)(=O)N[C@@H](C)C(=O)N2Cc3ccccc3[C@@H](OCc3ccccc3)[C@@H]2CO)cc1
[1]
  IC50: 21 µM
[2]
  IC50: 4.67 µM
[3]
  IC50: 5.37 µM
[4]
  IC50: 7.37 µM
[5]
  IC50: 14.8 µM

## COc1ccc(C(=O)N2Cc3ccccc3[C@@H](OCc3ccccc3)[C@@H]2CO)c(O)c1
[1]
  IC50: 12.5 µM
[2]
  IC50: 9.77 µM
[3]
  IC50: 11.4 µM
[4]
  IC50: 6.46 µM
[5]
  IC50: 21.8 µM

## Cc1ccc(S(=O)(=O)N[C@@H](Cc2ccccc2)C(=O)N2Cc3ccccc3[C@@H](OCc3ccccc3)[C@@H]2CO)cc1
[1]
  IC50: 12.3 µM
[2]
  IC50: 1.26 µM
[3]
  IC50: 2.24 µM
[4]
  IC50: 6.91 µM
[5]
  IC50: 8.71 µM

## COc1cc([C@@H]2c3cc4c(cc3[C@@H](O[C@@H]3O[C@@H]5CO[C@@H](C)O[C@H]5[C@H](O)[C@H]3O)[C@H]3COC(=O)[C@H]23)OCO4)cc(OC)c1O [ETOPOSIDE]
[1]
  IC50: 3.23 µM
[7]
  Activity: 1.45%
[2]
  IC50: 1.98 µM
[3]
  IC50: 2.45 µM
[8]
  Activity: 48.84%
[4]
  IC50: 3.01 µM
[9]
  Activity: 38.75%
[10]
  Activity: 7.13%
[5]
  IC50: 2.69 µM

## O=C(/C=C/c1cccc(O)c1)N1Cc2ccccc2[C@@H](OCc2ccccc2)[C@@H]1CO
[1]
  IC50: 15.8 µM
[2]
  IC50: 2.08 µM
[3]
  IC50: 2.82 µM
[4]
  IC50: 4.36 µM
[5]
  IC50: 19.2 µM

## CC#CC(=O)N1Cc2ccccc2[C@@H](OCc2ccccc2)[C@@H]1CO
[1]
  IC50: 11.6 µM
[2]
  IC50: 6.16 µM
[3]
  IC50: 7.94 µM
[4]
  IC50: 9.33 µM
[5]
  IC50: 18.6 µM

## O=C(/C=C/c1ccc([N+](=O)[O-])cc1)N1Cc2ccccc2[C@@H](OCc2ccccc2)[C@@H]1CO
[1]
  IC50: 26.8 µM
[2]
  IC50: 4.07 µM
[3]
  IC50: 5.37 µM
[4]
  IC50: 5.62 µM
[5]
  IC50: 24.4 µM

## Cc1ccc(S(=O)(=O)N2CC(=O)N3Cc4ccccc4[C@@H](OCc4ccccc4)[C@@H]3C2)cc1
[6]
  Activity: Active
[1]
  IC50: 3.16 µM
[11]
  Activity: 2.79%
[7]
  Activity: 0.9%
[12]
  viability at 1 µM: 65.6%
[13]
  Activity: 4.15%
[14]
  Activity: 17.68%
[2]
  IC50: 0.72 µM
[3]
  IC50: 0.87 µM
[15]
  IC50: 1.68 µM
[8]
  Activity: 46.74%
[4]
  IC50: 1.26 µM
[16]
  fold change (FC): 3
[17]
  Activity: 67.34%
[18]
  viability at 0.5 µM: 90.1%
[19]
  Activity: 6.47%
[9]
  Activity: 44.17%
[20]
  Activity: Active
[21]
  Activity: 2.64%
[10]
  Activity: 5.02%
[22]
  Activity: Active
[23]
  Activity: Active
[24]
  Activity: 25.79%
[25]
  Activity: 4.48%
[26]
  Activity: 8.22%
[5]
  IC50: 2.51 µM
[27]
  Activity: 0.63%

## Cc1ccc(S(=O)(=O)N2C[C@H]3[C@H](OCc4ccccc4)c4ccccc4CN3C(=O)[C@@H]2C)cc1
[6]
  Activity: Active
[1]
  IC50: 7.31 µM
[11]
  Activity: 1.88%
[7]
  Activity: 1.83%
[12]
  viability at 1 µM: 69.2%
[13]
  Activity: 4.94%
[14]
  Activity: 16.96%
[2]
  IC50: 1.23 µM
[3]
  IC50: 1.7 µM
[15]
  IC50: 3.55 µM
[8]
  Activity: 46.67%
[4]
  IC50: 2.45 µM
[16]
  fold change (FC): 3
[17]
  Activity: 68.53%
[18]
  viability at 0.5 µM: 92.8%
[19]
  Activity: 4.45%
[9]
  Activity: 40.27%
[20]
  Activity: Active
[21]
  Activity: 2.8%
[10]
  Activity: 6.74%
[22]
  Activity: Active
[23]
  Activity: Active
[24]
  Activity: 21.14%
[25]
  Activity: 4.7%
[26]
  Activity: 8.25%
[5]
  IC50: 5.49 µM
[27]
  Activity: 0.82%

## Cc1ccc(S(=O)(=O)Nc2ccccc2C(=O)N2Cc3ccccc3[C@@H](OCc3ccccc3)[C@@H]2CO)cc1
[1]
  IC50: 56.3 µM
[2]
  IC50: 39.8 µM
[3]
  IC50: 57.5 µM
[4]
  IC50: 37.1 µM
[5]
  IC50: 79.4 µM
